Experimental data: ChEMBL document CHEMBL1148956, “New sesquiterpenes from Pluchea arabica” (J Nat Prod, 2004)
≈ marks a conversion by molar mass, not a printed value. Calls of active or inactive are those of the source. No cut-off for these calls is given here.

How the values were obtained:
[1] = test system: Escherichia coli; experiment: Antimicrobial activity against Escherichia coli ATCC 9637 up to 500 ug/ml by agar-dilution-streak method; assay type: functional, organism-based
[2] = test system: Salmonella enterica; experiment: Antimicrobial activity against Salmonella choleraesuis ATCC 14028 up to 500 ug/ml by agar-dilution-streak method; assay type: functional, organism-based
Summary of the method: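 Salmonella choleraesuis ATCC 14028 was tested by the agar-dilution-streak method, alongside S. aureus ATCC 29213, P. aeruginosa ATCC 27853, C. albicans ATCC 10231 and K. pneumoniae ATCC 10031. Test compounds were dissolved in DMSO.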

[3] = test system: Klebsiella pneumoniae; experiment: Antimicrobial activity against Klebsiella pneumoniae ATCC 10031 up to 500 ug/ml by agar-dilution-streak method; assay type: functional, organism-based
Summary of the method: (§1)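 Screened with the agar-dilution-streak method. MIC was set by broth dilution following NCCLS. Compounds were dissolved in DMSO and diluted to graded concentrations in tryptone soy broth.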

[4] = test system: Candida albicans; experiment: Antimicrobial activity against Candida albicans ATCC 10231 up to 500 ug/ml by agar-dilution-streak method; assay type: functional, organism-based; summary of the method: as §1
[5] = test system: Radical scavenging activity; experiment: Antioxidant activity assessed as DPPH free radical scavenging activity relative to control; assay type: functional
[6] = test system: Staphylococcus aureus; experiment: Antimicrobial activity against Staphylococcus aureus ATCC 29213 by agar-dilution-streak method; assay type: functional; summary of the method: as §1
[7] = test system: Pseudomonas aeruginosa; experiment: Antimicrobial activity against Pseudomonas aeruginosa ATCC 27853 up to 500 ug/ml by agar-dilution-streak method; assay type: functional, organism-based; summary of the method: as §1
[8] = Toxicity against brine shrimp larvae; assay type: organism-based; conditions: artemia, in vivo

| Structure (SMILES) | Activity [1] | Activity [2] | Activity [3] | Activity [4] | Activity [5] [%] | MIC [6] [µg/mL] | Activity [7] | LC50 [8] [µg/mL] |
| --- | --- | --- | --- | --- | --- | --- | --- | --- |
| C=C1C(CC2C[C@H](O)C=C2C)C(C)(C)C[C@H]1O (stereo partly specified) [GODOTOL A] | inactive | inactive | inactive | inactive | < 10 | 250 (≈ 1060 µM) | inactive | 290 (≈ 1230 µM) |
| C=C1C[C@@H](O)C=C(C)C2C1CC[C@@H](O)C2(C)C (stereo partly specified) [GODOTOL B] | inactive | inactive | inactive | inactive | < 10 | 500 (≈ 2120 µM) | inactive | 540 (≈ 2280 µM) |
